In ChEMBL document CHEMBL1148322, “Synthesis and quantitative structure-activity relationship of hydrazones of N-amino-N'-hydroxyguanidine as electron acceptors for xanthine oxidase” (J Med Chem, 2004):

The molecules below were run against Xanthine dehydrogenase/oxidase (Bos taurus, UniProt P80457) (assay: Electron acceptor activity on bovine milk xanthine oxidase using xanthine as reducing substrate). Conditions: cattle.
How it was run: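 Run anaerobically at 25 °C in a sealed cuvette with 25 mM Tris-HCl, 1 mM EDTA, pH 7.5. All solutions were argon-gassed for at least 10 min, and the reaction was started by injecting milk xanthine oxidase. Readings from anaerobic controls lacking the acceptor were subtracted. Uric acid formation was read as the increase in absorbance at 295 nm (ε 12.4 mmol⁻¹ cm⁻¹), expressed per min per unit enzyme, as the mean of three determinations.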

Chain of Xanthine dehydrogenase/oxidase (P80457 whole entry): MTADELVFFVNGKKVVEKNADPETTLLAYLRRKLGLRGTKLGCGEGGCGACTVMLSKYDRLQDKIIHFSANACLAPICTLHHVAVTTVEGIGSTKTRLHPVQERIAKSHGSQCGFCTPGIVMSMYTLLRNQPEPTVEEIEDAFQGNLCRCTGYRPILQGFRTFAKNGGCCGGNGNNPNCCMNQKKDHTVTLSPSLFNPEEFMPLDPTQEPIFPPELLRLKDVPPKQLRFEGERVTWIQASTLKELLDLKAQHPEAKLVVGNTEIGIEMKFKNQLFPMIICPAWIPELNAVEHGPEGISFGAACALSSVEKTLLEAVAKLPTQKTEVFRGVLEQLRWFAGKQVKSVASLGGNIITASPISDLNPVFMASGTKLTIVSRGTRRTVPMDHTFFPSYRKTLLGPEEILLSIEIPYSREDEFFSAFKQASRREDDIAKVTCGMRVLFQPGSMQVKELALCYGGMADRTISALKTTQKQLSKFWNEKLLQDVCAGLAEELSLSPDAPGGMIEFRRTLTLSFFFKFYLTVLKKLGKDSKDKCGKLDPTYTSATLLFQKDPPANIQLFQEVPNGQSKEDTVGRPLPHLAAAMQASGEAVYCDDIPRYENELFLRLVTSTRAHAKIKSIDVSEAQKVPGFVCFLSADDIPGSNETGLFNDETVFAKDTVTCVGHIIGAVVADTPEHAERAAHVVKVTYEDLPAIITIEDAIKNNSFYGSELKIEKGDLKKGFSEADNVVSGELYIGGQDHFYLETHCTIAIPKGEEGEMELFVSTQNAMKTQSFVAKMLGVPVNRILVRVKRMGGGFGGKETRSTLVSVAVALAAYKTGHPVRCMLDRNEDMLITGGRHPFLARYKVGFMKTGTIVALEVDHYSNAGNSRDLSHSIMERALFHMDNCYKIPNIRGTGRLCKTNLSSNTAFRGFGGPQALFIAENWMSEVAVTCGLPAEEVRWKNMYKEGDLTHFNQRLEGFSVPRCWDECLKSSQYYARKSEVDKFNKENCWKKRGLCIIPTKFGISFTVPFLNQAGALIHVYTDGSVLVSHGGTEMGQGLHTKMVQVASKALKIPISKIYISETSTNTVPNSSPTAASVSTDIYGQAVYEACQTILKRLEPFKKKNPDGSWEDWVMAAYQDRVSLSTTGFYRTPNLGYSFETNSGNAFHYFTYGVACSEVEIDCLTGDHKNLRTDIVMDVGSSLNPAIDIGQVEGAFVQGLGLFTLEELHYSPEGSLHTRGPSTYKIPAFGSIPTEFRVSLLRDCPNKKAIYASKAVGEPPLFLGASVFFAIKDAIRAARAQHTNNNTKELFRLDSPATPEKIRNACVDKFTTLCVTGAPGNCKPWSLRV

Row | SMILES | Acceptor activity
1 | N=C(NO)N/N=C/c1ccccc1Cl | 90.2
2 | N=C(NO)N/N=C/c1cccc(Cl)c1 | 45.4
3 | COc1ccc(/C=N/N=C(\N)NO)c(OC)c1OC | 81.5
4 | CN(C)c1ccc(/C=N/NC(=N)NO)cc1 | 41
5 | N=C(NO)N/N=C/c1cccc2c1OCO2 | 44.7
6 | N/C(=N\O)N/N=C/c1cccc([N+](=O)[O-])c1 | 24.4
7 | COc1cc(OC)c(/C=N/N=C(\N)NO)c(OC)c1 | 10.8
8 | N=C(NO)N/N=C/c1c(Cl)cccc1[N+](=O)[O-] | 44
9 | COc1cc([N+](=O)[O-])cc(/C=N/NC(=N)NO)c1OC | 0.8
10 | N=C(NO)N/N=C/c1ccc([N+](=O)[O-])cc1[N+](=O)[O-] | 295.7
11 | COc1ccc(OC)c(/C=N/N=C(\N)NO)c1 | 42.3
12 | N=C(NO)N/N=C/c1ccccc1[N+](=O)[O-] | 56.4
13 | COc1cc(/C=N/NC(=N)NO)cc(OC)c1 | 30.7
14 | COc1cccc(/C=N/NC(=N)NO)c1O | 45.5
15 | N/C(=N\O)N/N=C/c1cccc(F)c1 | 56.2
16 | N=C(NO)N/N=C/c1cccc(O)c1O | 43.7
17 | N=C(NO)N/N=C/c1ccccc1F | 49.6
18 | COc1cccc(OC)c1/C=N/NC(=N)NO | 13.2
19 | N=C(NO)N/N=C/c1ccc(O)cc1O | 72.9
20 | N=C(NO)N/N=C/c1ccc(F)cc1 | 43.2
21 | COc1ccc(/C=N/NC(=N)NO)cc1 | 50.9
22 | N=C(NO)N/N=C/c1ccc([N+](=O)[O-])cc1 | 94.2
23 | N=C(NO)N/N=C/c1cc(O)ccc1[N+](=O)[O-] | 31.5
24 | COc1cc([N+](=O)[O-])c(/C=N/NC(=N)NO)c(Cl)c1OC | 48.8
25 | COc1cc(OC)c(/C=N/NC(=N)NO)cc1Br | 16.3
26 | N=C(NO)N/N=C/c1ccc(O)cc1 | 64.2

Row | SMILES | Acceptor activity
27 | COc1cc(OC)c(OC)cc1/C=N/N=C(\N)NO | 29.7
28 | COc1cc([N+](=O)[O-])c([N+](=O)[O-])c(/C=N/NC(=N)NO)c1OC | 52.9
29 | N=C(NO)N/N=C/c1ccc(Br)c([N+](=O)[O-])c1 | 35
30 | COc1cc(/C=N/N=C(\N)NO)cc(OC)c1OC | 54.6
31 | COc1ccccc1/C=N/N=C(\N)NO | 59.7
32 | COc1cccc(/C=N/NC(=N)NO)c1 | 55
33 | N=C(NO)N/N=C/c1ccccc1Br | 72.9
34 | CCN(CC)c1ccc(/C=N/NC(=N)NO)cc1 | 62.1
35 | COc1cc(/C=N/NC(=N)NO)c(Br)c(OC)c1OC | 119.5
36 | N/C(=N\O)N/N=C/c1ccc(Cl)c([N+](=O)[O-])c1 | 42.1
37 | N=C(NO)N/N=C/c1ccc(Br)cc1 | 82.1
38 | COc1ccc(/C=N/NC(=N)NO)cc1O | 68.9
39 | N=C(NO)N/N=C/c1c(Cl)ccc(Cl)c1[N+](=O)[O-] | 68.3
40 | N=C(NO)N/N=C/c1cc([N+](=O)[O-])ccc1O | 25.8
41 | COc1ccc(/C=N/NC(=N)NO)c(Cl)c1OC | 155.6
42 | COc1cc(O)c(/C=N/N=C(\N)NO)c(OC)c1 | 101.7
43 | COc1ccc([N+](=O)[O-])c(/C=N/NC(=N)NO)c1OC | 22
44 | COc1ccc(/C=N/NC(=N)NO)cc1Br | 35.6
45 | N=C(NO)N/N=C/c1c([N+](=O)[O-])cccc1[N+](=O)[O-] | 154.5
46 | COc1cc(Br)cc(/C=N/NC(=N)NO)c1O | 72.4
47 | N/C(=N\O)N/N=C/c1ccccc1O | 33.8
48 | N/C(=N\O)N/N=C/c1ccc(O)c(O)c1O | 40.5
49 | N=C(NO)N/N=C/c1ccc(Cl)cc1 | 57.9
50 | N=C(NO)N/N=C/c1c(Cl)ccc([N+](=O)[O-])c1[N+](=O)[O-] | 216.3
51 | COc1ccc(OC)c([N+](=O)[O-])c1/C=N/NC(=N)NO | 47.3
